For one experiment, the system named is MDA-MB-435. The experiment is described as follows: Cytotoxicity against human MDA-MB-435 cells assessed as inhibition of cell viability incubated for 72 hrs by celltiter-blue cell viability assay. Type of experiment: functional, cell-based. As to conditions: MDA-MB-435, 72 h. A digest of the protocol:
(§1)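 Cells grown in RPMI 1640 or DMEM with 10% FBS, penicillin 100 units/mL and streptomycin 100 μg/mL. Treated with compounds for 72 h; vehicle negative control, paclitaxel positive control. Viability read by CellTiter-Blue absorbance. IC50 relative to vehicle control by nonlinear regression; triplicate measurements, representative of three independent experiments.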
(In general: The colour change of resazurin is a common sign of viable cells or microbes.)

Another experiment concerns MDA-MB-231. The experiment is described as follows: Cytotoxicity against human MDA-MB-231 cells assessed as inhibition of cell viability incubated for 72 hrs by celltiter-blue cell viability assay. Type of experiment: functional, cell-based. The conditions noted are these: MDA-MB-231, 72 h. A digest of the protocol: as §1
A further experiment concerns OVCAR-5. The experiment is described as follows: Cytotoxicity against human OVCAR-5 cells assessed as inhibition of cell viability incubated for 72 hrs by celltiter-blue cell viability assay. Format: functional, cell-based. The conditions noted are these: OVCAR-5, 72 h. The method, boiled down:
as §1

For the next experiment, the system named is OVCAR-3. The experiment is described as follows: Cytotoxicity against human OVCAR-3 cells assessed as inhibition of cell viability incubated for 72 hrs by celltiter-blue cell viability assay. Type of experiment: functional, cell-based. The conditions noted are these: OVCAR-3, 72 h. A digest of the protocol: as §1
In another experiment the test system is HT-29. The experiment is described as follows: Cytotoxicity against human HT-29 cells assessed as inhibition of cell viability incubated for 72 hrs by celltiter-blue cell viability assay. Type of experiment: functional, cell-based. As to conditions: HT-29, 72 h. The method, boiled down:
as §1

Experiment [1] is described as follows: Inhibition of Na+/K+-ATPase (unknown origin) by luminescent ADP detection assay. Set-up: species or system Homo sapiens. A digest of the protocol: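 NKA activity read as ADP formed, by luminescent ADP detection (ADP-Glo Max). IC50 is the concentration giving 50% inhibition of NKA activity. In vitro measurements were run in triplicate and are representative of three independent experiments.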

Consider six compounds from ChEMBL document CHEMBL6121022, “Cytotoxic and Noncytotoxic Steroidal Constituents of Cryptolepis dubia” (J Nat Prod, 2025).

As usually defined, the IC50 is the point on the concentration scale where inhibition reaches its midpoint. Take `C[C@]12CC[C@H]3[C@@H](C=CC4=CC(=O)[C@H](O)C[C@@]43C)[C@@H]1CC[C@@H]2C(=O)CO`: the IC50 with MDA-MB-435, in the experiment on MDA-MB-231, with OVCAR-5, in the experiment with OVCAR-3 and in the experiment with HT-29 was above 10 µM in each case.

As to `C[C@]12CC[C@H]3[C@@H](C=CC4=CC(=O)[C@H](O)C[C@@]43C)[C@@H]1CC[C@@H]2C(=O)O`, the concentration for half-maximal inhibition (IC50) is above 10 µM in the experiment on MDA-MB-435; above 10 µM in the experiment on MDA-MB-231; above 10 µM in the experiment with OVCAR-5; above 100 µM in experiment [1]; above 10 µM in the experiment with OVCAR-3; above 10 µM in the experiment on HT-29.

As for `CO[C@H]1C[C@H](O[C@H]2CC[C@@]3(C)[C@@H](C2)C[C@@H]2O[C@]24[C@@H]3[C@H](OC(C)=O)C(=O)[C@]2(C)[C@@H](C3=CC(=O)OC3)CC[C@]42O)O[C@@H](C)[C@@H]1OC(C)=O`, the IC50 was above 10 µM in the experiment with MDA-MB-435; above 10 µM in the experiment on MDA-MB-231; above 10 µM with OVCAR-5; above 100 µM in experiment [1]; above 10 µM in the experiment with OVCAR-3; above 10 µM in the experiment on HT-29.

`CO[C@H]1C[C@H](O[C@H]2CC[C@@]3(C)[C@@H](C2)C[C@@H]2O[C@]24[C@@H]3[C@H](O)C(=O)[C@]2(C)[C@H](C3=CC(=O)OC3)CC[C@]42O)O[C@@H](C)[C@@H]1O`: the IC50 in the experiment with MDA-MB-435 is above 10 µM; in the experiment on MDA-MB-231 it was above 10 µM; with OVCAR-5, above 10 µM; in experiment [1] it was 40 µM; in the experiment on OVCAR-3, 7 µM; with HT-29, above 10 µM.

`C[C@H]1O[C@@H](O[C@H]2[C@@H](O)C[C@H](O[C@H]3[C@@H](O)C[C@H](O[C@H]4CC[C@@]5(C)[C@H](CC[C@@H]6[C@@H]5CC[C@]5(C)[C@@H](C7=CC(=O)OC7)CC[C@]65O)C4)O[C@@H]3C)O[C@@H]2C)C[C@H](O)[C@@H]1O` [DIGITOXIN]: the IC50 in experiment [1] worked out at 0.46 µM.

For the compound `CC(=O)O[C@H]1C(=O)[C@@]2(C)[C@H]([C@H](OC(=O)c3ccccc3)[C@]3(O)C[C@H](OC(=O)[C@H](O)[C@@H](NC(=O)c4ccccc4)c4ccccc4)C(C)=C1C3(C)C)[C@]1(OC(C)=O)CO[C@@H]1C[C@@H]2O` [PACLITAXEL], in the experiment on HT-29, the IC50 worked out at 0.0034 µM.
